The values that follow come from ChEMBL document CHEMBL3600335 (Bioorg Med Chem Lett, 2015).

The IC50 is the concentration that gives 50% inhibition. Usually CC50 stands for the concentration at which the toxic effect on the cells reaches its halfway point. As a reminder, the solubility is the dissolved amount per volume that the medium holds. One may read the Kd as the constant that tells how readily two partners part at equilibrium.

In data set [1] the test system is Human alphaherpesvirus 1. Description: Antiviral activity against HSV-1 15577 infected in African green monkey Vero cells assessed as reduction of virus-induced cytopathic effect after 4 to 6 days by light microscopic analysis. Type of data set: functional, organism-based. As to conditions: Human alphaherpesvirus 1, 15577, Vero. In general terms: Cytopathic effects are the visible damage that an infection or toxin causes in cultured cells.

In data set [2] the target is Human immunodeficiency virus type 1 reverse transcriptase (Human immunodeficiency virus 1) (UniProt Q72547). As to the kind of experiment: Inhibition of HIV-1 reverse transcriptase at 37.5 to 150 ug/ml by Roche colorimetric assay.
Data set [3] has the same target. As to the kind of experiment: Inhibition of HIV-1 reverse transcriptase in human Jurkat cells assessed as ratio MTT activity to reverse transcriptase activity with compound/reverse transcriptase activity with DMSO at 5 ug/ml after 72 hrs. Type of data set: cell-based. A digest of the protocol:
(§1)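 Jurkat cells infected with HIV-1 in the presence of compound, with DMSO as solvent control. Viability was read by MTT assay and HIV replication by reverse transcriptase activity assay. The value is the ratio MTT activity/(RT activity with compound/RT activity in DMSO).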

The target is the same in data set [4]. As to the kind of experiment: Inhibition of HIV-1 reverse transcriptase in human Jurkat cells assessed as ratio MTT activity to reverse transcriptase activity with compound/reverse transcriptase activity with DMSO at 1 ug/ml after 72 hrs. Type of data set: cell-based. A digest of the protocol:
as §1

Data set [5] relates to Human alphaherpesvirus 1. Description: Antiviral activity against HSV-1 7401H infected in African green monkey Vero cells after 2 to 3 days by plaque reduction assay. As to conditions: Human alphaherpesvirus 1, 7401H. (In general: Plaques are areas of infected cells; plaque reduction assays count them against a control.)
The nature of data set [6]: Cytotoxicity against African green monkey Vero cells assessed as cell viability after 2 days by trypan blue exclusion assay. Type of data set: cell-based. As to conditions: chlorocebus sabaeus.
A short description of data set [7]: Selectivity index, ratio of CC50 for African green monkey Vero cells to IC50 for HSV-1 7401H. The format is functional.
The nature of data set [8]: Selectivity index, ratio of CC50 for African green monkey Vero cells to IC50 for HSV-2 186. Type of data set: functional.
Data set [9] in a line: Solubility of the compound in water at room temperature. Type of data set: physicochemical.
In data set [10] the target is T1, Albumin (Homo sapiens, UniProt P02768). Description: Binding affinity to human serum albumin with excitation at 295 nm after 30 mins by fluorescence spectrophotometric analysis. Type of data set: ADME.
Data set [11] is described as follows: Selectivity index, ratio of CC50 for African green monkey RC-37 cells to IC50 for HSV-1 KOS. Type of data set: functional.
A short description of data set [12]: Cytotoxicity against African green monkey RC-37 cells assessed as cell viability after 3 days by neutral red uptake assay. The format is cell-based. To be noted: chlorocebus aethiops.
Data set [13] deals with T1, Albumin. As to the kind of experiment: Binding affinity to human serum albumin with excitation at 285 nm after 30 mins by fluorescence spectrophotometric analysis. The format is ADME.
The target of data set [14] is T1, Albumin. Description: Binding affinity to human serum albumin with excitation at 285 nm assessed as association constant by fluorescence emission spectroscopic analysis. Type of data set: ADME. To be noted: isolated protein, 0.285 µM.
The test system of data set [15] is Human alphaherpesvirus 2. Description: Antiviral activity against HSV-2 186 infected in African green monkey Vero cells assessed as inhibition of viral yield after 48 hrs by crystal violet staining. Type of data set: functional, cell-based, strain 186. A digest of the protocol: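 Viral replication yield reduction assay against HSV-2 strain 186 over a range of drug concentrations. Viral titer was averaged from quadruplicate samples at each concentration, and IC50 was calculated from the titers. Compounds were tested in two separate experiments.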

Data set [16] concerns Human alphaherpesvirus 1. Description: Antiviral activity against HSV-1 KOS infected in African green monkey RC-37 cells assessed as inhibition of viral replication incubated with virus for 1 hr followed by viral adsorbtion to cells for 1 hr measured after 3 days by plaque reduction assay. The format is functional, organism-based. To be noted: Human alphaherpesvirus 1, KOS.

Data set [17] addresses T1, Albumin. Description: Binding affinity to human serum albumin with excitation at 285 nm by fluorescence emission spectroscopic analysis. The format is ADME. A digest of the protocol: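 Human serum albumin was titrated by fluorescence with the compound, using excitation at 285 nm. Kd was calculated from the titration spectra.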
Data set [18] is described as follows: Cytotoxicity against African green monkey Vero cells assessed as cell viability after 48 hrs by Alamar Blue assay. To be noted: chlorocebus sabaeus. Type of data set: cell-based.
A short description of data set [19]: Selectivity index, ratio of CC50 for African green monkey Vero cells to IC50 for HSV-1 15578. Type of data set: functional.
Data set [20] relates to Human alphaherpesvirus 1. Description: Antiviral activity against HSV-1 15578 infected in African green monkey Vero cells assessed as reduction of virus-induced cytopathic effect after 4 to 6 days by light microscopic analysis. The format is functional, organism-based. As to conditions: Human alphaherpesvirus 1, 15578, Vero.
The nature of data set [21]: Cytotoxicity against African green monkey Vero cells assessed as cell viability after 3 days by MTT assay. Type of data set: cell-based. To be noted: chlorocebus sabaeus. For orientation: Tetrazolium dyes change colour on reduction, which living cells bring about.
Data set [22] concerns Human alphaherpesvirus 2. As to the kind of experiment: Antiviral activity against HSV-2 G infected in African green monkey Vero cells after 2 days by plaque reduction assay. Type of data set: functional, organism-based. As to conditions: Human alphaherpesvirus 2, strain G, 48 h.
The nature of data set [23]: Selectivity index, ratio of CC50 for African green monkey Vero cells to IC50 for HSV-1 F. Type of data set: functional.
Data set [24] deals with Human alphaherpesvirus 1. Description: Antiviral activity against HSV-1 F infected in African green monkey Vero cells after 2 days by plaque reduction assay. To be noted: Human alphaherpesvirus 1, strain F, 48 h. The format is functional, organism-based.
Data set [25] can be described thus: Selectivity index, ratio of CC50 for African green monkey Vero cells to IC50 for HSV-2 G. The format is functional.
Data set [26] in a line: Cytotoxicity against African green monkey Vero cells after 2 days by neutral red uptake assay. As to conditions: chlorocebus sabaeus. The format is cell-based.
Setting [27] is: Human alphaherpesvirus 2, strain 186, Vero, 48 h.

Values after ≈ are worked out from the molar mass of the structure shown. Active and inactive are the calls of the source. The rule behind the calls is not given here.

T1 sequence (P02768 whole entry): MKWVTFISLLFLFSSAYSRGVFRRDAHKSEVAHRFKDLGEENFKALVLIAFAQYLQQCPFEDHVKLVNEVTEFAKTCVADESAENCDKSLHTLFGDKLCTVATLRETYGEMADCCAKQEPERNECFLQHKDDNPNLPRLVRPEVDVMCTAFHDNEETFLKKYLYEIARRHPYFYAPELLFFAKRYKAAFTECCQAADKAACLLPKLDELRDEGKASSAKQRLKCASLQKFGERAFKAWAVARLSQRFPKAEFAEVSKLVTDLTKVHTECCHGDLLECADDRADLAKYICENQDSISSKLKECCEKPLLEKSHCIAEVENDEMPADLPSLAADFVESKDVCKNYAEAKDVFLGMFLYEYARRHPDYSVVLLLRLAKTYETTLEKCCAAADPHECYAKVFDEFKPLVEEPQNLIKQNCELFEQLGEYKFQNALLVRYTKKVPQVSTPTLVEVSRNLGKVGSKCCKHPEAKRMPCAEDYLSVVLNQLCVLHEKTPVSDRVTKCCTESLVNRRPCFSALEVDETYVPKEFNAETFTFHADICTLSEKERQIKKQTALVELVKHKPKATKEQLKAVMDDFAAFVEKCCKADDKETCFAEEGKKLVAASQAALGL

`C=C(C)[C@@H]1CC[C@]2(C(=O)O)CC[C@]3(C)[C@H](CC[C@@H]4[C@@]5(C)CC[C@@H](O)[C@@](C)(C(=O)O)[C@@H]5CC[C@]43C)[C@@H]12`: the IC50 in [1] was 64.4 µM.
In the case of `C=C(C)[C@@H]1CC[C@]2(C(=O)O)CC[C@]3(C)[C@H](CC[C@@H]4[C@@]5(C)CC[C@H](O)C(C)(C)[C@@H]5CC[C@]43C)[C@@H]12`, in data set [2], the inhibition entry is “inactive”. Also, the Ratio in [3] amounted to 0.649; in data set [4], 0.158.
Molecule `C=C(C)[C@@H]1CC[C@]2(C(=O)O)CC[C@]3(C)[C@H](CC[C@@H]4[C@@]5(C)CCC(=O)C(C)(C)[C@@H]5CC[C@]43C)[C@@H]12` [BETUNOLIC ACID] gave an IC50 in data set [5] of 5.7 µM. Also, the CC50 at 48 h in data set [6] amounted to 35.6 µM. Besides, the “Ratio CC50/IC50” value in data set [7] is 6.2.
As for `C=C(C)[C@@H]1CC[C@]2(C(=O)O)CC[C@]3(C)[C@H](CC[C@@H]4[C@@]5(C)CC[C@H](O)C(C)(C)[C@@H]5CC[C@]43C)[C@@H]12` [BETULINIC ACID], the “Ratio CC50/IC50” value is recorded as >62.5 in [8] and 15.6 in data set [11]. The molecule also yielded a solubility in [9] of 0.02 µg/mL (≈ 0.0438 µM). The dissociation constant (Kd) in data set [10] was found to be 1.3 µM; in [13] it was 4.5 µM; in data set [17], 0.593 µM. Moreover, in [12], the CC50 at 72 h amounted to 10.9 µM. Also, the Ka in data set [14] is given as 1.685 ×10⁶ /M. Also, the figures for the IC50 in data set [15] (setting [27]) and in data set [16] were 1.6 µM and 0.7 µM, respectively.
Consider `C=C(C)[C@@H]1CC[C@]2(C(=O)[O-])CC[C@]3(C)[C@H](CC[C@@H]4[C@@]5(C)CC[C@H](O)C(C)(C)[C@@H]5CC[C@]43C)[C@@H]12.CCCCCCCCCCCC[N+](C)(C)Cc1ccccc1`, for which the “Ratio CC50/IC50” value in [8] was determined as 1.7. The Kd in data set [10] is 1.9 µM; in data set [13] it was 1.6 µM. Moreover, the cytotoxic concentration (CC50) at 48 h in data set [18] turned out to be 12 µM. Also, the IC50 in [15] (setting [27]) amounted to 7.2 µM.
Take `C=C(C)[C@@H]1CC[C@]2(C(=O)[O-])CC[C@]3(C)[C@H](CC[C@@H]4[C@@]5(C)CC[C@H](O)C(C)(C)[C@@H]5CC[C@]43C)[C@@H]12.C[N+](C)(C)CCO`: the “Ratio CC50/IC50” value in [8] is recorded as >111.1. The results for the dissociation constant (Kd) in [10] and in data set [13] were 4 µM and 3.9 µM, respectively. For the same molecule, the CC50 at 48 h in [18] was > 100 µM. In addition, in data set [15] (vero), the 50% inhibitory concentration (IC50) stood at 0.9 µM.
For the molecule `C=C(C)[C@@H]1CC[C@]2(C(=O)O)CC[C@]3(C)[C@H](CC[C@@H]4[C@@]5(C)CC[C@@H](OS(=O)(=O)O)C(C)(C)[C@@H]5CC[C@]43C)[C@@H]12`, the “Ratio CC50/IC50” value in [19] is 5. The IC50 in data set [20] was determined as 45.7 µM. In addition, the CC50 at 72 h in data set [21] was 228 µM.
On to `C=C(C)[C@@H]1CC[C@]2(C(=O)N[C@H](C)C(=O)[O-])CC[C@]3(C)[C@H](CC[C@@H]4[C@@]5(C)CC[C@H](O)C(C)(C)[C@@H]5CC[C@]43C)[C@@H]12.C[N+](C)(C)CCO`, for which the “Ratio CC50/IC50” value in data set [8] was >166.7. The Kd in data set [10] was found to be 37 µM; in data set [13] it was 47 µM. The cytotoxic concentration (CC50) at 48 h in [18] was > 100 µM. In addition, the IC50 in [15] (setting [27]) amounted to 0.6 µM.
For the molecule `C=C(C)[C@@H]1CC[C@]2(C(=O)N[C@H](C)C(=O)[O-])CC[C@]3(C)[C@H](CC[C@@H]4[C@@]5(C)CC[C@H](O)C(C)(C)[C@@H]5CC[C@]43C)[C@@H]12.CCCCCCCCCCCC[N+](C)(C)Cc1ccccc1`, the “Ratio CC50/IC50” value in [8] is reported as 11.6. In addition, the equilibrium dissociation constant (Kd) in [10] and in data set [13] was 19 µM in each case. In [18], the 50% cytotoxic concentration (CC50) at 48 h stood at 10.5 µM. In [15] (setting [27]), the IC50 was determined as 0.9 µM.
As to `C=C(C)[C@@H]1CC[C@]2(CO)CC[C@]3(C)[C@H](CC[C@@H]4[C@@]5(C)CC[C@H](O)C(C)(C)[C@@H]5CC[C@]43C)[C@@H]12` [BETULIN], the half-inhibitory concentration (IC50) turned out to be 9.4 µM in [22], 0.9 µM in data set [24] and 0.7 µM in data set [16]. Moreover, the “Ratio CC50/IC50” value is given as 183 in data set [23], 71 in data set [11] and 17.6 in data set [25]. Besides, in [12], the 50% cytotoxic concentration (CC50) at 72 h is 49.7 µM. Also, in data set [26], the CC50 at 48 h was found to be 165 µM.
